ChEMBL document CHEMBL1121449, “Synthesis and antineoplastic activity of hydroquinone dialdehydes” (J Med Chem, 1980)

How the values were obtained:
Mus musculus [1] = assay: Tested for mean survival time treated animal not surviving 50 days as a percentage at dose of 20 mg/kg; assay type: functional
In short: (§1)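 Female CD-1 mice, Sarcoma 180 ascites, 0.1 mL of 10^7 cells/mL given ip. Drug in 0.9% NaCl, 5% ethanol, Tween 80, serially diluted with saline. Dosed ip at 0.5 mL daily for 6 days from 24 h post-implant; daily dose based on starting mean weight. T/C is the mean survival of treated mice dying before 50 days vs controls. Survivors are those alive ≥50 days out of those treated.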

Mus musculus [2] = assay: Tested for mean survival time treated animal not surviving 50 days as a percentage at dose of 10 mg/kg; assay type: functional; in short: as §1
[3] = Tested for inhibition of growth of sarcoma 180 cells in culture; assay type: functional, cell-based; conditions: Mus musculus
In short: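 Sarcoma 180 cells in suspension in Fischer's medium with 10% horse serum and penicillin/streptomycin, seeded at 10^4 cells/mL. Drug added from 10× stocks in 10% Me2SO/PBS, final 1–100 μM. Control cultures contained 1% Me2SO. Triplicate Coulter counts at 24, 48 and 72 h. IC50 read from a plot of inhibition of cell-number increase at 72 h versus concentration.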

Mus musculus [4] = assay: Tested for number of animal surviving at least 50 days out of 10 animal treated at dose of 20 mg/kg; assay type: functional; in short: as §1
Mus musculus [5] = assay: Tested for change in body weight from onset to termination at dose of 10 mg/kg; assay type: functional
In short: (§2)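 Female CD-1 mice inoculated ip with 0.1 mL of 10^7 Sarcoma 180 ascites cells/mL. Drug in 0.9% NaCl with 5% ethanol and Tween 80, serially diluted in saline, given ip once daily for 6 days starting 24 h after implantation. Dose based on mean starting weight. Controls received saline. Weight change recorded from day 0 to day 7, as % change.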

Mus musculus [6] = assay: Tested for mean survival time treated animal not surviving 50 days as a percentage at dose of 5 mg/kg; assay type: functional; in short: as §1
Mus musculus [7] = assay: Tested for change in body weight from onset to termination at dose of 5 mg/kg; assay type: functional; in short: as §2
Mus musculus [8] = assay: Tested for number of animal surviving at least 50 days out of 10 animal treated at dose of 5 mg/kg; assay type: functional; in short: as §1
Mus musculus [9] = assay: Tested for change in body weight from onset to termination at dose of 20 mg/kg; assay type: functional; in short: as §2
Mus musculus [10] = assay: Tested for number of animal surviving at least 50 days out of 10 animal treated at dose of 10 mg/kg; assay type: functional; in short: as §1
Mus musculus [11] = assay: Tested for change in body weight from onset to termination at dose of 2.5 mg/kg; assay type: functional; in short: as §2
Mus musculus [12] = assay: Tested for number of animal surviving at least 50 days out of 5 animal treated at dose of 1.25 mg/kg; assay type: functional; in short: as §1
Mus musculus [13] = assay: Tested for number of animal surviving at least 50 days out of 5 animal treated at dose of 2.5 mg/kg; assay type: functional; in short: as §1
Mus musculus [14] = assay: Tested for change in body weight from onset to termination at dose of 15 mg/kg; assay type: functional; in short: as §2
Mus musculus [15] = assay: Tested for number of animal surviving at least 50 days out of 5 animal treated at dose of 15 mg/kg; assay type: functional; in short: as §1
Mus musculus [16] = assay: Tested for mean survival time treated animal not surviving 50 days as a percentage at dose of 15 mg/kg; assay type: functional; in short: as §1
Mus musculus [17] = assay: Tested for mean survival time treated animal not surviving 50 days as a percentage at dose of 2.5 mg/kg; assay type: functional; in short: as §1
Mus musculus [18] = assay: Tested for mean survival time treated animal not surviving 50 days as a percentage at dose of 1.25 mg/kg; assay type: functional; in short: as §1
Mus musculus [19] = assay: Tested for change in body weight from onset to termination at dose of 1.25 mg/kg; assay type: functional; in short: as §2

Compound	Activity (Mus musculus [1]) [%]	Activity (Mus musculus [2]) [%]	IC50 [3] [µM]	Survivors (Mus musculus [4])	Activity (Mus musculus [5]) [%]	Activity (Mus musculus [6]) [%]	Activity (Mus musculus [7]) [%]	Survivors (Mus musculus [8])	Activity (Mus musculus [9]) [%]	Survivors (Mus musculus [10])	Activity (Mus musculus [11]) [%]	Survivors (Mus musculus [12])	Survivors (Mus musculus [13])	Activity (Mus musculus [14]) [%]	Survivors (Mus musculus [15])	Activity (Mus musculus [16]) [%]	Mean survival time, treated vs control (T/C) (Mus musculus [17]) [%]	Activity (Mus musculus [18]) [%]	Activity (Mus musculus [19]) [%]
COc1c(C)c(C)c(OC)c(C=O)c1C=O	103	96	97	0	15	81	15	0	11	0	–	–	–	–	–	–	–	–	–
Cc1c(C)c(O)c(C)c(C)c1O [DUROHYDROQUINONE]	–	–	12	–	–	–	–	–	–	–	–	–	–	–	–	–	–	–	–
COc1c(C)c(C)c(O)c(C=O)c1C=O	–	–	37	–	–	–	–	–	–	–	–	–	–	–	–	–	–	–	–
O=Cc1c(C=O)c(O)c2ccccc2c1O	76	90	66	0	17	93	14	0	1	0	14	0	0	0	1	64	81	81	16
